The nature of assay [1]: Antioxidant activity assessed as authentic peroxynitrite free radical scavenging activity after 5 mins.
In assay [2] the test system is Radical scavenging activity. As to the kind of experiment: Antioxidant activity assessed as DPPH radical scavenging activity after 30 mins. Format: functional. In a few lines: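 Samples in DMSO were plated in triplicate with 200 µM DPPH in EtOH, 37 °C, 30 min, dark, and absorbance read at 515 nm. Percent scavenging was taken against the DMSO control, with gallic acid as positive control. Screening was at 200 µg/mL final, and actives were retested at 2.5–20 µg/mL. IC50 came from linear regression extrapolation.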
(DPPH is a stable violet radical that fades when it is reduced.)

Assay [3] can be described thus: Antioxidant activity assessed as 3-morpholinosydnonimine-derived peroxynitrite free radical scavenging activity after 5 mins.
Assay [4] is described as follows: Antioxidant activity assessed as authentic peroxynitrite free radical scavenging activity […]. Format: functional. In a few lines: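 Authentic peroxynitrite (10 µM, in 0.3 N NaOH) oxidizing dihydrorhodamine 123, working solution 5 µM. Buffer was nitrogen-purged 50 mM Na2HPO4, 50 mM NaH2PO4, 90 mM NaCl and 5 mM KCl with 5 mM DTPA. Room temperature, fluorescence at ex 485/em 530 nm; background and final intensities read 5 min after treatment.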

Assay [5] can be described thus: Antioxidant activity assessed as 3-morpholinosydnonimine-derived peroxynitrite free radical scavenging activity […]. Format: functional. In a few lines: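 Peroxynitrite was generated from SIN-1 (10 µM) and measured as oxidation of dihydrorhodamine 123, working solution 5 µM. Buffer was nitrogen-purged 50 mM Na2HPO4, 50 mM NaH2PO4, 90 mM NaCl and 5 mM KCl with 5 mM DTPA. Run at room temperature, fluorescence read at ex 485/em 530 nm; background and final intensities taken 5 min after treatment.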

In general, IC50 refers to the concentration at which inhibition is half-maximal. For the compound `COC(=O)C1=CO[C@@H](O[C@@H]2O[C@H](CO)[C@@H](O)[C@H](O)[C@H]2O)C2C1[C@@H]1O[C@@H]1[C@]21O[C@@H]1O` (stereo not given in full) [CITRIFOLININ B EPIMER B], the IC50 in assay [1], in assay [2] and in assay [3] was above 30 µM each time.
With `O=C1O[C@H]2C=C(CO)[C@@H](CO)[C@H]2[C@@H]1CO` [BORRERIAGENIN], the IC50 in assay [1], in assay [2] and in assay [3] was above 30 µM throughout.
Turning to `COC(=O)C1=CO[C@@H](O[C@@H]2O[C@H](CO)[C@@H](O)[C@H](O)[C@H]2O)[C@@H]2[C@@H](CO)C[C@H](O)[C@H]12`, the half-maximal inhibitory concentration (IC50) in assay [2], in assay [4] and in assay [5] was above 30 µM each time.
For the compound `CC[C@H](CC[C@@H](C)[C@H]1CC[C@H]2[C@@H]3CC=C4C[C@@H](O[C@@H]5O[C@H](CO)[C@@H](O)[C@H](O)[C@H]5O)CC[C@]4(C)[C@H]3CC[C@]12C)C(C)C` [SITOGLUSIDE], the IC50 in assay [1], in assay [2] and in assay [3] was above 30 µM throughout.
For the compound `OC[C@H]1OC(O)[C@H](O)[C@@H](O)[C@@H]1O` (stereo not given in full) [DEXTROSE], the IC50 in assay [1], in assay [2] and in assay [3] was above 30 µM throughout.
As to `CC(=O)OCC1=C[C@@H]2OC(=O)C3=CO[C@@H](O[C@@H]4O[C@H](CO)[C@@H](O)[C@H](O)[C@H]4O)[C@H]1[C@@H]32` [ASPERULOSIDE], the IC50 in assay [1], in assay [2] and in assay [3] was above 30 µM throughout.
Regarding `COC(=O)C1=CO[C@@H](O[C@@H]2O[C@H](CO)[C@@H](O)[C@H](O)[C@H]2O)[C@H]2[C@@H]1C=C[C@@]21C=C(C(=O)c2ccc(O)c(OC)c2)C(=O)O1` [DEHYDROMETHOXYGAERTNEROSIDE], the IC50 in assay [1], in assay [2] and in assay [3] was above 30 µM each time.
For the compound `CC(=O)OCC1=C[C@H](O)[C@@H]2C(C(=O)O)=CO[C@@H](O[C@H]3O[C@@H](CO)[C@H](O)[C@@H](O)[C@@H]3O)[C@H]12` [ASPERULOSIDIC ACID], the IC50 in assay [1], in assay [2] and in assay [3] was above 30 µM each time.
Regarding `COC(=O)C1=CO[C@@H](O[C@@H]2O[C@H](CO)[C@@H](O)[C@H](O)[C@H]2O)C2C1[C@@H]1O[C@@H]1[C@]21O[C@H]1O` (single isomer, unassigned; epimer a) [CITRIFOLININ B EPIMER A], the IC50 in assay [1], in assay [2] and in assay [3] was above 30 µM throughout.
`COC(=O)C1=CO[C@@H](O[C@@H]2O[C@H](CO)[C@@H](O)[C@H](O)[C@H]2O)[C@H]2[C@@H]1[C@@H]1O[C@@H]1[C@@]2(O)CO`: the half-maximal inhibitory concentration (IC50) in assay [1], in assay [2] and in assay [3] was above 30 µM each time.
With `CO[C@@]1(CO)O[C@H](CO)[C@@H](O)[C@@H]1O`, the half-inhibitory concentration (IC50) in assay [1], in assay [2] and in assay [3] was above 30 µM each time.
Turning to `O=C1O[C@H]2C=C(CO)[C@H]3[C@H](O[C@@H]4O[C@H](CO)[C@@H](O)[C@H](O)[C@H]4O)OC=C1[C@H]32` [DEACETYLASPERULOSIDE], the half-inhibitory concentration (IC50) in assay [1], in assay [2] and in assay [3] was above 30 µM each time.
Turning to `CO[C@]1(CO)O[C@H](CO)[C@@H](O)[C@@H]1O`, the 50% inhibitory concentration (IC50) in assay [1], in assay [2] and in assay [3] was above 30 µM in each case.
Take `O=C/C=C/c1ccc2c(c1)O[C@@H](CO)[C@H](c1ccc(O)c(O)c1)O2` [AMERICANIN A]: the IC50 in assay [2] stood at 16.9 µM.
As to `OC[C@@H](O)[C@@H](O)[C@H](O)[C@H](O)CO` [MANNITOL], the half-inhibitory concentration (IC50) in assay [1], in assay [2] and in assay [3] was above 30 µM each time.
As for `Nc1ccn([C@@H]2O[C@H](CO)[C@@H](O)[C@H]2O)c(=O)n1` [CYTIDINE], the IC50 in assay [1], in assay [2] and in assay [3] was above 30 µM each time.
For the compound `O=C(O)c1cc(O)c(O)c(O)c1` [GALLIC ACID], the 50% inhibitory concentration (IC50) in assay [2] worked out at 2.7 µM.
Turning to `C[C@@H]1O[C@@H](OC[C@H]2O[C@@H](Oc3c(-c4ccc(O)cc4)oc4cc(O)cc(O)c4c3=O)[C@H](O)[C@@H](O)[C@@H]2O)[C@H](O)[C@H](O)[C@H]1O` [NICOTIFLOROSIDE], the IC50 in assay [1], in assay [2] and in assay [3] was above 30 µM throughout.

The record behind these values is ChEMBL document CHEMBL1158739, “Chemical constituents of the fruits of Morinda citrifolia (Noni) and their antioxidant activity” (J Nat Prod, 2005).
